{"source": "paper PMC11974842", "about": "(bioRxiv, 2025)", "molecules": {"B1": {"name": "ScCia1, strep-tagged bait (natural protein)", "chain": "MASINLIKSLKLYKEKIWSFDFSQGILATGSTDRKIKLVSVKYDDFTLIDVLDETAHKKAIRSVAWRPHTSLLAAGSFDSTVSIWAKEESADRTFEMDLLAIIEGHENEVKGVAWSNDGYYLATCSRDKSVWIWETDESGEEYECISVLQEHSQDVKHVIWHPSEALLASSSYDDTVRIWKDYDDDWECVAVLNGHEGTVWSSDFDKTEGVFRLCSGSDDSTVRVWKYMGDDEDDQQEWVCEAILPDVHKRQVYNVAWGFNGLIASVGADGVLAVYEEVDGEWKVFAKRALCHGVYEINVVKWLELNGKTILATGGDDGIVNFWSLEKAA"}}, "key": {"[1]": {"biological_target": "ScCia2 (Saccharomyces cerevisiae)", "assay": "MST"}, "[2]": {"biological_target": "FITC-4mer probe (last 4 residues of ScLeu1) (Saccharomyces cerevisiae) (UniProt P07264)", "assay": "fluorescence polarisation"}, "[3]": {"biological_target": "B1", "assay": "pull-down"}, "ScNar1": {"biological_target": "T1, ScNar1 (Saccharomyces cerevisiae, UniProt P23503 1-491)", "T1 sequence": "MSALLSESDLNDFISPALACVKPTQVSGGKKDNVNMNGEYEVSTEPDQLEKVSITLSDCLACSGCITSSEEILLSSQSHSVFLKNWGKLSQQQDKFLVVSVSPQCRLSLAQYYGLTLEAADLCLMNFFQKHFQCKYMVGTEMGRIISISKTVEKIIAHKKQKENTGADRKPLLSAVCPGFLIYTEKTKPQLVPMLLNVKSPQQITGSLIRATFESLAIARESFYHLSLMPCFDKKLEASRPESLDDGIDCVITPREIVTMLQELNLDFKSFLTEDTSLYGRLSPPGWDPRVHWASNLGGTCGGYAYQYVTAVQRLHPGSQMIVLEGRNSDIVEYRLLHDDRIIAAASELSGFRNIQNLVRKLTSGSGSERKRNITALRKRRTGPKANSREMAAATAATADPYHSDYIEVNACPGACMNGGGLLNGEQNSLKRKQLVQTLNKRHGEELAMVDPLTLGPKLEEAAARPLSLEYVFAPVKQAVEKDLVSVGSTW", "assay": "pull-down"}, "[4]": {"system": "ScCTC (Cia1, Cia2, Met18)", "assay": "Affinity copurification with ScCTC", "assay_type": "binding, Saccharomyces cerevisiae", "settings": "streptactin eluate, strep-tagged Cia2 bait, SDS-PAGE / western blot", "method_in_brief": "(§1)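 Nar1 is the prey. Strep-tagged bait is either single CTC subunits (Cia1 alone) or combinations (Cia1-Cia2, or full Cia1-Cia2-Met18 complex). Eluates are analysed by SDS-PAGE and western blot for copurifying Nar1. Uncropped gels, including input samples and controls, accompany the analysis.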"}, "ScCTC-Leu1 complex": {"system": "ScCTC-Leu1 complex", "assay": "Competition of Nar1 with Leu1 for the CTC", "assay_type": "binding, Saccharomyces cerevisiae", "settings": "Nar1 0.25-1.0 molar equivalents relative to Leu1; streptactin eluate, SDS-PAGE"}, "ScCia1-Cia2": {"system": "ScCia1-Cia2", "assay": "Affinity copurification with ScCia1-Cia2", "assay_type": "binding, Saccharomyces cerevisiae", "settings": "streptactin eluate, SDS-PAGE / western blot", "method_in_brief": "as §1"}, "ScCia1": {"system": "ScCia1", "assay": "Affinity copurification with ScCia1", "assay_type": "binding, Saccharomyces cerevisiae", "settings": "streptactin eluate, SDS-PAGE / western blot", "method_in_brief": "as §1"}, "SPCNar1": {"system": "SPCNar1", "assay": "Affinity copurification of ScCia1 variants with SPCNar1", "assay_type": "binding, Saccharomyces cerevisiae", "settings": "ScCia1 variants with Met18 and strep-tagged Cia2 bait, western blot"}, "full-length Nar1": {"system": "full-length Nar1", "assay": "Affinity copurification of CTC with ScCia1 variants and full-length Nar1", "assay_type": "binding, Saccharomyces cerevisiae", "settings": "ScCia1 variants incorporated into the CTC"}}}
{"molecule": "ScCia1 Y254A (from UniProt Q05583 1-330) (natural protein)", "values": [{"measurement": "fold increase in KD against wild-type Cia1", "setting": "[1]", "result": "> 10", "unit": "fold"}]}
{"molecule": "ScCia1-Cia2 complex (from UniProt Q05583 1-330)", "values": [{"measurement": "Kd", "setting": "[2]", "result": 86, "unit": "µM"}]}
{"molecule": "CtCia1-Cia2 complex", "values": [{"measurement": "Kd", "setting": "[2]", "result": 25, "unit": "µM"}]}
{"molecule": "HsCia1-Cia2a complex (from UniProt O76071 1-339; Q9H5X1 1-160)", "values": [{"measurement": "Kd", "setting": "[2]", "result": 48, "unit": "µM"}]}
{"molecule": "KDLVSVGSTW (domain or fragment)", "note": "[SPCNar1 (SUMO peptide carrier with Nar1 residues 482-491)]", "values": [{"measurement": "binding result", "setting": "[3]", "result": "binds"}]}
{"molecule": "B1", "values": [{"measurement": "binding result", "setting": "ScNar1", "result": "binds"}]}
{"molecule": "Nar1: full-length S. cerevisiae Nar1 with N-terminal His6-SUMO tag (protein) MSALLSESDLNDFISPALACVKPTQVSGGKKDNVNMNGEYEVSTEPDQLEKVSITLSDCLACSGCITSSEEILLSSQSHSVFLKNWGKLSQQQDKFLVVSVSPQCRLSLAQYYGLTLEAADLCLMNFFQKHFQCKYMVGTEMGRIISISKTVEKIIAHKKQKENTGADRKPLLSAVCPGFLIYTEKTKPQLVPMLLNVKSPQQITGSLIRATFESLAIARESFYHLSLMPCFDKKLEASRPESLDDGIDCVITPREIVTMLQELNLDFKSFLTEDTSLYGRLSPPGWDPRVHWASNLGGTCGGYAYQYVTAVQRLHPGSQMIVLEGRNSDIVEYRLLHDDRIIAAASELSGFRNIQNLVRKLTSGSGSERKRNITALRKRRTGPKANSREMAAATAATADPYHSDYIEVNACPGACMNGGGLLNGEQNSLKRKQLVQTLNKRHGEELAMVDPLTLGPKLEEAAARPLSLEYVFAPVKQAVEKDLVSVGSTW", "values": [{"measurement": "copurification with the CTC", "setting": "[4]", "result": "Nar1 eluting with Cia1, Cia1-Cia2, and the full CTC"}, {"measurement": "competition with Leu1 for binding to the CTC", "setting": "ScCTC-Leu1 complex", "result": "the interaction of Nar1 and Leu1 with the CTC is mutually exclusive"}, {"measurement": "copurification with Cia1-Cia2", "setting": "ScCia1-Cia2", "result": "Nar1 eluting with Cia1, Cia1-Cia2, and the full CTC"}, {"measurement": "copurification with Cia1", "setting": "ScCia1", "result": "Nar1 eluting with Cia1, Cia1-Cia2, and the full CTC"}]}
{"molecule": "Nar1 TCR-peptide variant: ScNar1 with C-terminal Trp substituted with Ala (protein) MSALLSESDLNDFISPALACVKPTQVSGGKKDNVNMNGEYEVSTEPDQLEKVSITLSDCLACSGCITSSEEILLSSQSHSVFLKNWGKLSQQQDKFLVVSVSPQCRLSLAQYYGLTLEAADLCLMNFFQKHFQCKYMVGTEMGRIISISKTVEKIIAHKKQKENTGADRKPLLSAVCPGFLIYTEKTKPQLVPMLLNVKSPQQITGSLIRATFESLAIARESFYHLSLMPCFDKKLEASRPESLDDGIDCVITPREIVTMLQELNLDFKSFLTEDTSLYGRLSPPGWDPRVHWASNLGGTCGGYAYQYVTAVQRLHPGSQMIVLEGRNSDIVEYRLLHDDRIIAAASELSGFRNIQNLVRKLTSGSGSERKRNITALRKRRTGPKANSREMAAATAATADPYHSDYIEVNACPGACMNGGGLLNGEQNSLKRKQLVQTLNKRHGEELAMVDPLTLGPKLEEAAARPLSLEYVFAPVKQAVEKDLVSVGSTA", "values": [{"measurement": "copurification with the CTC", "setting": "[4]", "result": "less Nar1 TCR-peptide variant was found in the eluate"}]}
{"molecule": "Leu1: S. cerevisiae Leu1 with N-terminal His6-TEV tag (protein) MVYTPSKGPRTLYDKVFDAHVVHQDENGSFLLYIDRHLVHEVTSPQAFEGLENAGRKVRRVDCTLATVDHNIPTESRKNFKSLDTFIKQTDSRLQVKTLENNVKQFGVPYFGMSDARQGIVHTIGPEEGFTLPGTTVVCGDSHTSTHGAFGSLAFGIGTSEVEHVLATQTIIQAKSKNMRITVNGKLSPGITSKDLILYIIGLIGTAGGTGCVIEFAGEAIEALSMEARMSMCNMAIEAGARAGMIKPDETTFQYTKGRPLAPKGAEWEKAVAYWKTLKTDEGAKFDHEINIEAVDVIPTITWGTSPQDALPITGSVPDPKNVTDPIKKSGMERALAYMGLEPNTPLKSIKVDKVFIGSCTNGRIEDLRSAAAVVRGQKLASNIKLAMVVPGSGLVKKQAEAEGLDKIFQEAGFEWREAGCSICLGMNPDILDAYERCASTSNRNFEGRQGALSRTHLMSPAMAAAAGIAGHFVDIREFEYKDQDQSSPKVEVTSEDEKELESAAYDHAEPVQPEDAPQDIANDELKDIPVKSDDTPAKPSSSGMKPFLTLEGISAPLDKANVDTDAIIPKQFLKTIKRTGLKKGLFYEWRFRKDDQGKDQETDFVLNVEPWREAEILVVTGDNFGCGSSREHAPWALKDFGIKSIIAPSYGDIFYNNSFKNGLLPIRLDQQIIIDKLIPIANKGGKLCVDLPNQKILDSDGNVLVDHFEIEPFRKHCLVNGLDDIGITLQKEEYISRYEALRREKYSFLEGGSKLLKFDNVPKRKAVTTTFDKVHQDW", "values": [{"measurement": "copurification with the CTC", "setting": "[4]", "result": "requires its C-terminal Trp to interact with the CTC in vitro"}]}
{"molecule": "R127ACia1: ScCia1 variant (protein, left off: His6, N-terminal, state not stated) MASINLIKSLKLYKEKIWSFDFSQGILATGSTDRKIKLVSVKYDDFTLIDVLDETAHKKAIRSVAWRPHTSLLAAGSFDSTVSIWAKEESADRTFEMDLLAIIEGHENEVKGVAWSNDGYYLATCSADKSVWIWETDESGEEYECISVLQEHSQDVKHVIWHPSEALLASSSYDDTVRIWKDYDDDWECVAVLNGHEGTVWSSDFDKTEGVFRLCSGSDDSTVRVWKYMGDDEDDQQEWVCEAILPDVHKRQVYNVAWGFNGLIASVGADGVLAVYEEVDGEWKVFAKRALCHGVYEINVVKWLELNGKTILATGGDDGIVNFWSLEKAA", "values": [{"measurement": "interaction with SPCNar1", "setting": "SPCNar1", "result": "diminished the amount"}]}
{"molecule": "R127E (protein, UniProt Q05583 1-330, looked up, variant R127E) Cytosolic iron-sulfur protein …: MASINLIKSLKLYKEKIWSFDFSQGILATGSTDRKIKLVSVKYDDFTLIDVLDETAHKKAIRSVAWRPHTSLLAAGSFDSTVSIWAKEESADRTFEMDLLAIIEGHENEVKGVAWSNDGYYLATCSEDKSVWIWETDESGEEYECISVLQEHSQDVKHVIWHPSEALLASSSYDDTVRIWKDYDDDWECVAVLNGHEGTVWSSDFDKTEGVFRLCSGSDDSTVRVWKYMGDDEDDQQEWVCEAILPDVHKRQVYNVAWGFNGLIASVGADGVLAVYEEVDGEWKVFAKRALCHGVYEINVVKWLELNGKTILATGGDDGIVNFWSLEKAA", "values": [{"measurement": "interaction with full-length Nar1", "setting": "full-length Nar1", "result": "none of the Cia1 variants tested, including the charge swapped R127E variant, completely blocked interaction"}]}
